# Experimental data reported in ChEMBL document CHEMBL2331438, “An efficient domino reaction in ionic liquid: synthesis and biological evaluation of some pyrano- and thiopyrano-fused heterocycles” (2013).
# How the values were obtained:
# Candida albicans = assay: Antifungal activity against Candida albicans MTCC 227 after 48 hrs by broth microdilution method; type: functional; settings: MTCC 227, 48 h
# [1] = tested on: Mycobacterium tuberculosis; assay: Antimycobacterial activity against Mycobacterium tuberculosis H37Rv at 250 ug/ml; type: functional
# In short: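 M. tuberculosis H37Rv tested on L.J. (Löwenstein–Jensen) medium.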
# Salmonella typhi = assay: Antibacterial activity against Salmonella typhi MTCC 98 after 24 hrs by broth microdilution method; type: functional, Salmonella enterica subsp. enterica serovar Typhi; settings: Salmonella enterica, MTCC 98, 24 h
# Vibrio cholerae = assay: Antibacterial activity against Vibrio cholerae MTCC 3906 after 24 hrs by broth microdilution method; type: functional; settings: MTCC 3906, 24 h
# Streptococcus pneumoniae = assay: Antibacterial activity against Streptococcus pneumoniae MTCC 1936 after 24 hrs by broth microdilution method; type: functional; settings: MTCC 1936, 24 h
# [2] = Antioxidant activity assessed as ascorbic acid equivalent ferric ion reducing activity per 100 gram at 200 ug/ml by FRAP assay; type: functional
# Aspergillus fumigatus = assay: Antifungal activity against Aspergillus fumigatus MTCC 3008 after 48 hrs by broth microdilution method; type: functional; settings: MTCC 3008, 48 h
# Escherichia coli = assay: Antibacterial activity against Escherichia coli MTCC 443 after 24 hrs by broth microdilution method; type: functional; settings: MTCC 443, 24 h
# Clostridium tetani = assay: Antibacterial activity against Clostridium tetani MTCC 449 after 24 hrs by broth microdilution method; type: functional; settings: MTCC 449, 24 h
# Bacillus subtilis = assay: Antibacterial activity against Bacillus subtilis MTCC 441 after 24 hrs by broth microdilution method; type: functional; settings: MTCC 441, 24 h
Compound,MIC (Candida albicans) [µg/mL],inhibition at 250 µg/mL [1] [%],MIC (Salmonella typhi) [µg/mL],MIC (Vibrio cholerae) [µg/mL],MIC (Streptococcus pneumoniae) [µg/mL],Activity [2] [mmol],MIC (Aspergillus fumigatus) [µg/mL],MIC (Escherichia coli) [µg/mL],MIC (Clostridium tetani) [µg/mL],MIC (Bacillus subtilis) [µg/mL]
Cc1cccc2cc3c(nc12)SC[C@@H]1COc2c(c(-c4ccccc4)nn2-c2ccccc2)[C@H]31,> 1000,9,125,200,200,101,> 1000,100,125,200
Cc1nn(-c2ccccc2Cl)c2c1[C@@H]1c3cc4ccccc4nc3SC[C@@H]1CO2,1000,52,250,250,100,90.9,> 1000,250,250,125
"Cc1nn(-c2cccc(Cl)c2)c2c1[C@@H]1c3cc4cccc(C)c4nc3SC[C@@H]1C(C)(C)O2 (single isomer, unassigned)",500,91,250,100,100,18.2,500,150,1000,200
Cc1ccc(-n2nc(C)c3c2OC(C)(C)[C@H]2COc4ccc5c(C)cc(=O)oc5c4[C@@H]32)cc1,250,32,250,500,100,240,250,100,250,250
"Cc1nn(-c2ccccc2Cl)c2c1[C@@H]1c3cc4cccc(C)c4nc3SC[C@@H]1C(C)(C)O2 (single isomer, unassigned)",250,50,100,200,250,115,500,200,100,250
"Cc1ccc(-n2nc(C)c3c2OC(C)(C)[C@H]2CSc4nc5c(C)cccc5cc4[C@@H]32)cc1 (single isomer, unassigned)",250,91,125,200,100,161,500,125,200,100
Cc1nn(-c2ccc([N+](=O)[O-])cc2)c2c1[C@@H]1c3cc4cccc(C)c4nc3SC[C@@H]1CO2,> 1000,20,62.5,250,200,49.8,> 1000,100,200,250
Cc1nn(-c2ccccc2Cl)c2c1[C@@H]1c3c(ccc4c(C)cc(=O)oc34)OC[C@@H]1C(C)(C)O2,1000,40,125,250,250,210,200,125,250,100
Cc1nn(-c2ccc([N+](=O)[O-])cc2)c2c1[C@@H]1c3c(ccc4c(C)cc(=O)oc34)OC[C@@H]1CO2,1000,79,200,250,250,163,250,125,250,200
c1ccc(-c2nn(-c3ccccc3)c3c2[C@@H]2c4cc5ccccc5nc4SC[C@@H]2CO3)cc1,500,40,250,250,250,105,250,100,250,200
Cc1nn(-c2ccc(Cl)c(Cl)c2)c2c1[C@@H]1c3c(ccc4c(C)cc(=O)oc34)OC[C@@H]1C(C)(C)O2,200,70,250,125,250,150,500,200,250,250
Cc1nn(-c2ccccc2)c2c1[C@@H]1c3c(ccc4c(C)cc(=O)oc34)OC[C@@H]1CO2,> 1000,65,200,250,250,120,> 1000,250,250,500
Cc1nn(-c2ccccc2)c2c1[C@@H]1c3cc4cccc(C)c4nc3SC[C@@H]1CO2,1000,38,200,250,250,160,250,250,200,100
Cc1cc(=O)oc2c3c(ccc12)OC[C@@H]1COc2c(c(-c4ccccc4)nn2-c2ccccc2)[C@H]31,500,68,125,100,100,163,500,62.5,100,125
Cc1nn(-c2cccc(Cl)c2)c2c1[C@@H]1c3cc4ccccc4nc3SC[C@@H]1CO2,> 1000,61,100,200,250,128,1000,62.5,125,200
Cc1nn(-c2ccccc2Cl)c2c1[C@@H]1c3cc4cccc(C)c4nc3SC[C@@H]1CO2,500,29,250,200,100,147,250,250,125,125
Cc1ccc(-n2nc(C)c3c2OC[C@H]2CSc4nc5ccccc5cc4[C@@H]32)cc1,1000,33,125,200,62.5,121,1000,125,200,200
Cc1cc(=O)oc2c3c(ccc12)OC[C@H]1[C@@H]3c2c(-c3ccccc3)nn(-c3ccccc3)c2OC1(C)C,1000,80,100,125,125,160,> 1000,125,100,200
